# CYP2C9 inhib – human CYP2C9 inhibition; P11712; CYP2C9 Supersomes, luciferin-H conversion, luminescence; inhibition, % at 5 µM; 96,000 tested, 20% active; AID 777;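 active = blocking of liver enzyme CYP2C9 beyond about 50% at 5 µM, limit read from the data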
# Target sequence (P11712 whole entry, looked up): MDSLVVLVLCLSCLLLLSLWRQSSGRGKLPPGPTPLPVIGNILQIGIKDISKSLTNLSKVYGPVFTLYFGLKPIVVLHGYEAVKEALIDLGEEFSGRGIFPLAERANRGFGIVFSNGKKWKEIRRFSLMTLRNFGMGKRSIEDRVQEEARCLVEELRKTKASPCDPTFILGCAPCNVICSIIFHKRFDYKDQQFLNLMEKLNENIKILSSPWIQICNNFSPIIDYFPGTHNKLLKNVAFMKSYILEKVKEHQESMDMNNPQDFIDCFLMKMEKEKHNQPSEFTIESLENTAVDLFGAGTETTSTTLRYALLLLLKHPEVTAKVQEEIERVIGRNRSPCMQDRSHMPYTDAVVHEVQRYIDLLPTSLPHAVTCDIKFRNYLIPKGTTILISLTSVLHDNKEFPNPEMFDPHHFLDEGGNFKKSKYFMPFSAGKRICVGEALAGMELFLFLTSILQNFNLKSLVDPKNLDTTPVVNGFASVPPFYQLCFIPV
# Cav3 T inh – human Cav3.2 channel inhibition, primary screen; O95180; Cav3.2-expressing cells, Fluo-4 calcium fluorescence FDSS; stronger effect = lower value; B-score at 10 µM; 100,000 tested, 4% active; AID 449739;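 active = single-dose well whose peak fluorescence ratio is a statistical outlier from its plate by either plate-standardised score or position-corrected B-score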
# CYP2C9 activ – activators of human CYP2C9. recombinant CYP2C9, luciferin-H conversion, luminescence; stronger effect = higher value; factor 1 = untreated enzyme, 0 = blocked. activation factor at 5 µM. 96,000 tested, 1.4% active. AID 1024;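 active = activation factor of 2 or more for CYP2C9 at a 5 µM dose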;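 note: 0 = sulfaphenazole-blocked wells and 1 = vehicle-only wells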
# CYP2C19 act – increases human CYP2C19 enzyme activity | P33261 | recombinant CYP2C19, luciferin-H EGE luminescence; stronger effect = higher value; 0 = fully inhibited enzyme, 1 = untreated enzyme | activation factor at 5 µM | 96,000 tested, under 10 active | AID 1025;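 active = activation factor of at least 2 at 5 µM in the primary screen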;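 note: 0 = wells with 2.5 mM tranylcypromine and 1 = vehicle-only wells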
# CYP2C19 inh – human CYP2C19 inhibition; 96,000 tested, 21% active; inhibition, % at 5 µM; P33261; CYP2C19 Supersomes, luciferin-H EGE luminescence, 30 min;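 active = CYP2C19 inhibition above a set limit at 5 µM in the primary screen, cut at about 50% in these data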;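 note: plate controls were negative control wells for no effect and 2.5 mM tranylcypromine positive control for full effect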
# HIV Rev-RRE inh – HIV Rev-RRE protein-RNA interaction inhibition. P05866. Rev peptide-RRE RNA binding, FRET. inhibition, % at 8 µM. 97,000 tested, 0.79% active. AID 704;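 active = inhibition above the screen-wide mean plus 3 SD, cut at about 35% in these data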;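 note: 0% = median DMSO wells and 100% = median Neomycin B control wells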
#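 Test system: Cy5-tagged RRE RNA duplex with fluorescein-tagged Rev peptide; Probe or stimulus: labelled Rev peptide; Schedule: 5 min preincubation and 15 min binding, 25 °C; Signal: FRET fluorescence readout; Evaluation: % inhibition from 671/540 nm acceptor-to-donor ratio, scaled between controls; Control set: DMSO and neomycin B.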
# Starred values were filed as active, the others as inactive; x = not tested or not shown. Hits are enriched below; roughly 27% of the tested compounds scored in any of these assays.
SMILES,CYP2C9 inhib,Cav3 T inh,CYP2C9 activ,CYP2C19 act,CYP2C19 inh,HIV Rev-RRE inh
COc1ccccc1C(=O)Nn1cnc2ccccc2c1=O,17,0.64,0.8,0.9,13,8
C=C1CCN(C(C)C(=O)O)S(=O)(=O)c2ccccc21 (configuration not stated),x,1,x,x,x,x
COc1ccc(S(=O)(=O)N2N=C(C)Oc3ccccc3C2=O)cc1,9,-0.32,0.9,0.4,65*,5
Cc1ccc2cc(C#N)c(N3CCCN(S(=O)(=O)c4ccc(F)cc4)CC3)nc2c1,x,0.61,x,x,x,16
O=[N+]([O-])c1ccc(-c2nc3ccc([N+](=O)[O-])cc3[nH]2)cc1,-3,-1.6,1,1.1,-9,1
CCOC(=O)c1c(C)nc2sccn12,-15,0.4,1.1,0.9,12,x
C=C(C)COc1ccc(-c2n[nH]c(C)c2Oc2ccccc2OC)c(O)c1,81*,-0.54,0.2,0.2,81*,20
CCCn1nc(NC(=O)CC(C)C)c2cc3ccccc3nc21,28,-0.37,0.7,0.9,12,2
O=C(c1ccc2c(c1)OCO2)N1CCCC1,-4,0.48,1,1.1,-6,2
O=C1c2ccccc2C(=O)N1CSc1nnnn1-c1ccccc1,-109,2.5,2.1*,0.2,83*,-1
COCCCNc1nc2c([nH]1)c(=O)[nH]c(=O)n2C,-14,-0.24,1.1,1.1,-5,-1
COCCOC(=O)c1c(C)nc(SCC(=O)Nc2cccc3ccccc23)c(C#N)c1-c1ccco1,94*,-3.4,0.1,1,4,4
COc1ccccc1NC(=O)N(Cc1ccco1)Cc1cc2c(C)ccc(C)c2[nH]c1=O,x,-6*,x,x,x,4
Cc1ccc(-n2c(SCC(=O)Nc3ccc4c(c3)OCCO4)nnc2-c2ccco2)cc1,-3,0.27,1,0.6,38,10
COC(=O)c1ccc(NC2CC(=O)N(c3ccccc3C)C2=O)cc1 (configuration not stated),20,-0.17,0.8,0.4,60*,4
COC(=O)NC1CSCC1OC(=O)CN1C(=O)c2ccccc2C1=O (configuration not stated),0,0.54,1,0.7,32,x
CO/N=C(\Cn1ncc(NC2CCCCC2)c(Br)c1=O)c1ccc(Cl)cc1,54*,0.86,0.5,0.9,7,4
O=S(=O)(c1ccc(-c2csc(-c3cccnc3)n2)cc1)N1CCCCC1,x,-0.23,x,x,x,0
O=C(Nc1ccccn1)C1CCN(S(=O)(=O)c2cccs2)CC1,49,0.37,0.5,0.6,38,x
CC1(C)C(=O)N(OCc2ccccc2)C(C)(C)C(=O)N1OCc1ccccc1,36,x,0.6,0.4,57*,2
Cc1ccccc1C(=O)Oc1cccc(Nc2ncnc3ccccc23)c1,x,-4.8*,x,x,x,0
CSc1nc(N2CCOCC2)c2c(c1C#N)CCCCC2,79*,-2.4,0.2,0.5,47,18
Cc1ccccc1Cn1nc(C)c(NC(=O)c2cc3nc(-c4ccco4)cc(C(F)(F)F)n3n2)c1C,47,-2.4,0.5,1,-4,-7
CCC(=O)c1cn(CC(=O)NCC2CCCO2)c2ccccc12 (configuration not stated),4,1.1,1,0.7,30,x
CCOC(=O)C1CCCN(Cc2cccs2)C1 (configuration not stated),4,0.085,1,0.1,88*,2
SMILES,CYP2C9 inhib,Cav3 T inh,CYP2C9 activ,CYP2C19 act,CYP2C19 inh,HIV Rev-RRE inh
CCOc1ccc(N2C(=O)c3cccnc3C2Nc2ccc(Cl)cc2)cc1 (configuration not stated),27,-1.3,0.7,0.5,46,7
Cc1ccc(S(=O)(=O)N2CCN(C(=O)c3cc4c(C)nn(-c5ccccc5C)c4s3)CC2)cc1,63*,-1.3,0.4,0.6,42,-5
CC(=O)c1c(C)nc(-c2ccc(Cl)cc2)nc1NC(=O)C(C)C,94*,-3.7,0.1,0.4,62*,7
O=C(COC(=O)C1CC(=O)N(c2ccc3c(c2)OCCO3)C1)NC1CCCc2ccccc21 (configuration not stated),21,0.041,0.8,1,4,3
O=C(CCn1c(=O)sc2ccccc21)Nc1nccs1,-9,0.0098,1.1,0.2,84*,5
CCOC(=O)CC(=O)CSc1ccc2nnc(-c3cccc(F)c3)n2n1,50,1.4,0.5,1,-2,8
O=C(NC(NC(=S)Nc1ccc(Cl)cc1Cl)C(Cl)(Cl)Cl)c1cccc([N+](=O)[O-])c1 (configuration not stated),88*,-4.9*,0.1,0.9,7,5

# Bioassay records (PubChem)
